{"source": "ChEMBL document CHEMBL3826876", "about": "“Toward the Development of Specific G-Quadruplex Binders: Synthesis, Biophysical, and Biological Studies of New Hydrazone Derivatives” (J Med Chem, 2016)", "key": {"[1]": {"experiment": "Binding affinity to synthetic telomere 23 parallel G-quadruplex DNA assessed as change in melting temperature at 4 mol equiv in presence of 100 mM KCl buffer by circular dichroism spectroscopic analysis", "how_it_was_run": "(§1)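 CD melting, 20-100 °C at 1 °C/min, signal at 264 (parallel), 290 (antiparallel) or 280 nm (duplex). G4 DNA 10 µM or duplex 15 µM, folded by heating at 90 °C 5 min and slow cooling, in 10 mM potassium phosphate (c-kit1, Tel23, Tel26) or lithium phosphate (Tel23-p, ds12) pH 7.0 with 100 mM KCl. Ligand 4 equiv; Tm by curve fit, ΔTm vs DNA alone; duplicate average.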"}, "[2]": {"experiment": "Binding affinity to synthetic c-MYC G-quadruplex DNA assessed as change in melting temperature at 4 mol equiv in presence of 20 mM KCl buffer by circular dichroism spectroscopic analysis"}, "[3]": {"experiment": "Effect on synthetic telomere 23 G-quadruplex DNA topology at 4 mol equiv by circular dichroism spectroscopic analysis", "how_it_was_run": "(§2)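 CD spectra at 20 °C, 230-360 nm, 3 scans averaged, baseline subtracted; 10 µM G4 or 15 µM duplex in potassium- or lithium-phosphate pH 7.0 buffers with 100 mM KCl (c-kit2, c-myc: 5 mM potassium phosphate, 20 mM KCl); ligand 4 molar equiv added to folded DNA from 6 mM DMSO stock.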"}, "[4]": {"experiment": "Effect on synthetic c-KIT1 G-quadruplex DNA topology at 4 mol equiv by circular dichroism spectroscopic analysis", "how_it_was_run": "as §2"}, "[5]": {"experiment": "Effect on synthetic c-KIT2 G-quadruplex DNA topology at 4 mol equiv by circular dichroism spectroscopic analysis", "how_it_was_run": "as §2"}, "[6]": {"experiment": "Effect on synthetic c-MYC G-quadruplex DNA topology at 4 mol equiv by circular dichroism spectroscopic analysis", "how_it_was_run": "as §2"}, "[7]": {"experiment": "Effect on synthetic telomere 23 parallel G-quadruplex DNA topology at 4 mol equiv by circular dichroism spectroscopic analysis", "how_it_was_run": "as §2"}, "[8]": {"experiment": "Effect on synthetic telomere 26 G-quadruplex DNA topology at 4 mol equiv by circular dichroism spectroscopic analysis", "how_it_was_run": "as §2"}, "[9]": {"experiment": "Effect on synthetic self-complementary DNA 12-mer duplex topology at 4 mol equiv in presence of K+ ions by circular dichroism spectroscopic analysis", "how_it_was_run": "as §2"}, "[10]": {"experiment": "Binding affinity to synthetic c-KIT1 G-quadruplex DNA assessed as change in melting temperature at 4 mol equiv in presence of 100 mM KCl buffer by circular dichroism spectroscopic analysis", "how_it_was_run": "as §1"}, "[11]": {"experiment": "Binding affinity to synthetic c-KIT2 G-quadruplex DNA assessed as change in melting temperature at 4 mol equiv in presence of 20 mM KCl buffer by circular dichroism spectroscopic analysis", "how_it_was_run": "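CD melting as for other targets (20-100 °C, 1 °C/min, 10 µM folded G4, ligand 4 equiv), but in 5 mM potassium phosphate with 20 mM KCl; c-kit2 read at 264 nm as parallel G4. ΔTm from fitted Tm, duplicate average.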"}, "[12]": {"experiment": "Binding affinity to synthetic telomere 23 G-quadruplex DNA assessed as change in melting temperature at 4 mol equiv in presence of 100 mM KCl buffer by circular dichroism spectroscopic analysis", "how_it_was_run": "as §1"}, "[13]": {"experiment": "Binding affinity to synthetic telomere 26 G-quadruplex DNA assessed as change in melting temperature at 4 mol equiv in presence of 100 mM KCl buffer by circular dichroism spectroscopic analysis", "how_it_was_run": "as §1"}, "[14]": {"experiment": "Binding affinity to synthetic self-complementary DNA 12-mer duplex assessed as change in melting temperature at 4 mol equiv in presence of 100 mM KCl buffer by circular dichroism spectroscopic analysis", "how_it_was_run": "as §1"}, "Homo sapiens": {"species_on_record": "Homo sapiens", "experiment": "Binding affinity to human 5'-FAM/3'-TAMRA labeled telomere 21 G-quadruplex DNA assessed as increase in melting temperature by FRET assay", "how_it_was_run": "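FRET melting screen in 60 mM potassium cacodylate pH 7.4, labelled probe 400 nM annealed at 85 °C for 10 min; ligands at various concentrations up to 20 µM, diluted from 10 mM DMSO stock via 10 mM HCl. Excitation 450-495 nm, emission 515-545 nm, 30-100 °C in 0.5 °C steps with 30 s hold; ΔTm by curve fitting, triplicate.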"}, "U2OS [15]": {"system": "U2OS", "experiment": "Stabilization of nuclear G-quadruplex DNA in human U2OS cells at 10 uM after 24 hrs by DAPI staining based immunofluorescence assay", "format": "cell-based", "how_it_was_run": "(§3)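 U2OS seeded at 100000 cells/ml, treated 24 h after seeding for 24 h; fixed methanol:acetic acid 3:1, 0.1% Triton X-100, 2% milk block. Stained with in-house His-purified BG4, anti-FLAG, Alexa 488 anti-rabbit; nuclei DAPI. Per-cell signal as corrected total cell fluorescence; Student's t test.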"}, "U2OS [16]": {"system": "U2OS", "experiment": "Cytotoxicity against human U2OS cells assessed as cell killing after 1 hr by MTT assay", "format": "functional, cell-based", "how_it_was_run": "(§4)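 U2OS and HCT116 in DMEM with 10% FBS, 1% L-glutamine, seeded at 40000 cells/ml; 24 h later exposed for 1 h or 24 h, then drug-free medium 1-2 days. MTT 1 h at 37 °C, DMSO solubilisation, absorbance 595 nm. IC50 by linear regression; two independent experiments in triplicate, mean ± SE.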"}, "[17]": {"experiment": "Cytotoxicity against human HCT116 cells assessed as cell killing after 1 hr by MTT assay", "format": "functional, cell-based", "conditions": "HCT-116, 1 h", "how_it_was_run": "as §4"}, "U2OS [18]": {"system": "U2OS", "experiment": "Cytotoxicity against human U2OS cells assessed as cell killing after 24 hrs by MTT assay", "format": "functional, cell-based", "how_it_was_run": "as §4"}, "[19]": {"experiment": "Cytotoxicity against human HCT116 cells assessed as cell killing after 24 hrs by MTT assay", "format": "functional, cell-based", "conditions": "HCT-116, 24 h", "how_it_was_run": "as §4"}, "U2OS [20]": {"system": "U2OS", "experiment": "Stabilization of nuclear G-quadruplex DNA in human U2OS cells at 2 to 10 uM after 24 hrs by DAPI staining based immunofluorescence assay", "format": "cell-based", "how_it_was_run": "as §3"}}, "note": "Calls of active or inactive are those of the source. The calls are words filed in the database; no cut-off is given here.", "data": [{"compound": "N=C(N)N/N=C/c1c(-c2ccccc2)nc2ccn3c(/C=N/N=C(N)N)c(-c4ccccc4)nc3n12", "values": [{"measurement": "ΔTm", "setting": "[1]", "result": "> 20", "unit": "°C"}, {"measurement": "ΔTm", "setting": "[2]", "result": "> 20", "unit": "°C"}, {"measurement": "Activity", "setting": "[3]", "result": "inactive"}, {"measurement": "Activity", "setting": "[4]", "result": "inactive"}, {"measurement": "Activity", "setting": "[5]", "result": "inactive"}, {"measurement": "Activity", "setting": "[6]", "result": "inactive"}, {"measurement": "Activity", "setting": "[7]", "result": "inactive"}, {"measurement": "Activity", "setting": "[8]", "result": "inactive"}, {"measurement": "Activity", "setting": "[9]", "result": "inactive"}, {"measurement": "ΔTm", "setting": "[10]", "result": "> 15", "unit": "°C"}, {"measurement": "ΔTm", "setting": "[11]", "result": "> 20", "unit": "°C"}, {"measurement": "ΔTm", "setting": "[12]", "result": -10, "unit": "°C"}, {"measurement": "ΔTm", "setting": "[13]", "result": -4.5, "unit": "°C"}, {"measurement": "ΔTm", "setting": "[14]", "result": 0.1, "unit": "°C"}, {"measurement": "Activity", "setting": "Homo sapiens", "result": "Active"}, {"measurement": "Activity", "setting": "U2OS [15]", "result": "Active"}]}, {"compound": "O=Cc1c(-c2ccccc2)nc2n1ccc1nc(-c3ccccc3)c(C=O)n12", "values": [{"measurement": "IC50", "setting": "U2OS [16]", "result": 45.2, "unit": "µM"}, {"measurement": "IC50", "setting": "[17]", "result": 16.8, "unit": "µM"}, {"measurement": "IC50", "setting": "U2OS [18]", "result": 9.16, "unit": "µM"}, {"measurement": "IC50", "setting": "[19]", "result": 4.06, "unit": "µM"}, {"measurement": "Activity", "setting": "U2OS [20]", "result": "inactive"}]}]}
